Results taken from ChEMBL document CHEMBL4673301, “Design, synthesis, and anti-proliferative evaluation of new quinazolin-4(3H)-ones as potential VEGFR-2 inhibitors” (Bioorg Med Chem, 2021).

Key:
HepG2 [1] = assay: Antiproliferative activity against human HepG2 cells assessed as reduction in cell viability incubated for 24 hrs by MTT assay; format: functional, cell-based; conditions: HepG2, 24 h
Outline: (§1)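 Cells from ATCC grown in RPMI-1640 with 10% FBS, penicillin 100 unit/ml and streptomycin 100 μg/ml at 37 °C, 5% CO2. Seeded at 1.0 x 10^4 cells/well for 48 h, then exposed to a range of compound concentrations for 24 h. MTT (5 mg/ml) added for 4 h, formazan dissolved in DMSO, A570 read. Viability taken as % of untreated. Duplicate wells, at least three independent IC50 determinations.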

MCF7 [2] = assay: Antiproliferative activity against human MCF7 cells assessed as reduction in cell viability incubated for 24 hrs by MTT assay; format: functional, cell-based; conditions: MCF7, 24 h; outline: as §1
HCT-116 [3] = assay: Antiproliferative activity against human HCT-116 cells assessed as reduction in cell viability incubated for 24 hrs by MTT assay; format: functional, cell-based; conditions: HCT-116, 24 h; outline: as §1
[4] = biological target: Vascular endothelial growth factor receptor 2 (Homo sapiens, UniProt P35968)
Sequence of Vascular endothelial growth factor receptor 2 (P35968 whole entry): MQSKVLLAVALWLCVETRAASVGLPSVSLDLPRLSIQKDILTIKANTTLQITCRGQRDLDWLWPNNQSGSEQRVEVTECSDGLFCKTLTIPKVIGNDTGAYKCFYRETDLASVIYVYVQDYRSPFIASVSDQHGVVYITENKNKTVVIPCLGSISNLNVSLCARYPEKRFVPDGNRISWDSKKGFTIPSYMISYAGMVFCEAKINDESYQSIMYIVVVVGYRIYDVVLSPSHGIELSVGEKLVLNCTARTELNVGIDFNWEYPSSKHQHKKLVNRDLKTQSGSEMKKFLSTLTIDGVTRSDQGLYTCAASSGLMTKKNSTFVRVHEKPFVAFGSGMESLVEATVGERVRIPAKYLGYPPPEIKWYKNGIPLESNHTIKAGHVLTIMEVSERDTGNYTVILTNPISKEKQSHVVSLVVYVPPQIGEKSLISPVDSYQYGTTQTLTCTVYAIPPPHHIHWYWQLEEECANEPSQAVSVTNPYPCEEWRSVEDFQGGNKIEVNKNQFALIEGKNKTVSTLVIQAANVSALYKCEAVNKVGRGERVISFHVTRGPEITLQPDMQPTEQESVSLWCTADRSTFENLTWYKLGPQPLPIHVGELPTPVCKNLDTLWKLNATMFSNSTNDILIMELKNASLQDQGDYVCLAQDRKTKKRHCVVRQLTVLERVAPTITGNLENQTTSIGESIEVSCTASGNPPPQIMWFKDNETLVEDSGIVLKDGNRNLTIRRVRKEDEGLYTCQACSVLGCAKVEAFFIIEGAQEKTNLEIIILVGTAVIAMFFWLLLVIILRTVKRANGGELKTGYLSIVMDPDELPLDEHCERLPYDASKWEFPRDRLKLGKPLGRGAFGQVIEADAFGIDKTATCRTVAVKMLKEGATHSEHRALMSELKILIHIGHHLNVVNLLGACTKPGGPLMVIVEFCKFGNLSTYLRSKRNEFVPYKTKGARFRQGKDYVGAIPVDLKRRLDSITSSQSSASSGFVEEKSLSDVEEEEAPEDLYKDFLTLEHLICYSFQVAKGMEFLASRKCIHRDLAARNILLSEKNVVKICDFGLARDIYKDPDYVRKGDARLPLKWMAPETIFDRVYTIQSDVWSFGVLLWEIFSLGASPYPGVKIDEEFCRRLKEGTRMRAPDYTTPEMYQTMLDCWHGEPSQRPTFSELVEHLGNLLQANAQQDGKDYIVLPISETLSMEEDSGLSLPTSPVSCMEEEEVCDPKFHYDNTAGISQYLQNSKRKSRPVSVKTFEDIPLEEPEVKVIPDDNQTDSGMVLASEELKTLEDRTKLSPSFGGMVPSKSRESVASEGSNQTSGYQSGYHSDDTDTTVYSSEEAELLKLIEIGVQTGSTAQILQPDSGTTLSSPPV

MCF7 [5] = assay: Potency index, ratio of IC50 of doxorubicin to IC50 of compound for antiproliferative activity against human MCF7 cells assessed as reduction in cell viability incubated for 24 hrs by MTT assay; format: functional
HCT-116 [6] = assay: Potency index, ratio of IC50 of doxorubicin to IC50 of compound for antiproliferative activity against human HCT-116 cells assessed as reduction in cell viability incubated for 24 hrs by MTT assay; format: functional
HepG2 [7] = assay: Potency index, ratio of IC50 of doxorubicin to IC50 of compound for antiproliferative activity against human HepG2 cells assessed as reduction in cell viability incubated for 24 hrs by MTT assay; format: functional
MCF7 [8] = assay: Potency index, ratio of IC50 of sorafenib to IC50 of compound for antiproliferative activity against human MCF7 cells assessed as reduction in cell viability incubated for 24 hrs by MTT assay; format: functional
HepG2 [9] = assay: Potency index, ratio of IC50 of sorafenib to IC50 of compound for antiproliferative activity against human HepG2 cells assessed as reduction in cell viability incubated for 24 hrs by MTT assay; format: functional
HCT-116 [10] = assay: Potency index, ratio of IC50 of sorafenib to IC50 of compound for antiproliferative activity against human HCT-116 cells assessed as reduction in cell viability incubated for 24 hrs by MTT assay; format: functional

Row | IC50 (HepG2 [1]) | IC50 (MCF7 [2]) | IC50 (HCT-116 [3]) | IC50 [4] | SMILES | Ratio IC50 (MCF7 [5]) | Ratio IC50 (HCT-116 [6]) | Ratio IC50 (HepG2 [7]) | Ratio IC50 (MCF7 [8]) | Ratio IC50 (HepG2 [9]) | Ratio IC50 (HCT-116 [10])
1 | 16.5 µM | 24.9 µM | 14.1 µM |  | Cc1ccc(-n2c(SCC(=O)Nc3ccc(C(=O)NC4CCCCC4)cc3)nc3ccccc3c2=O)cc1 |  |  |  |  |  | 
2 | 30.5 µM | 35.9 µM | 29 µM |  | C/C(=N\NC(=O)c1ccccc1)c1ccc(NC(=O)CSc2nc3ccccc3c(=O)n2-c2ccc(C)cc2)cc1 |  |  |  |  |  | 
3 | 11.7 µM | 14.4 µM | 10.8 µM | 1.07 µM | Cc1ccc(-n2c(SCC(=O)Nc3ccc(C(=O)NNC(=O)c4ccccc4O)cc3)nc3ccccc3c2=O)cc1 |  |  |  |  |  | 
4 | 17.4 µM | 18.3 µM | 13.4 µM | 1.4 µM | Cc1ccc(-n2c(SCC(=O)Nc3ccc(C(=O)NCc4ccccc4)cc3)nc3ccccc3c2=O)cc1 |  |  |  |  |  | 
5 | 12.1 µM | 16.1 µM | 9.4 µM | 1.21 µM | Cc1ccc(-n2c(SCC(=O)Nc3ccc(C(=O)NNc4ccccc4)cc3)nc3ccccc3c2=O)cc1 |  |  |  |  |  | 
6 | 12.3 µM | 13.5 µM | 8.27 µM | 1.78 µM | CC(=O)c1ccc(NC(=O)CSc2nc3ccccc3c(=O)n2-c2ccc(C)cc2)cc1 |  |  |  |  |  | 
7 | 21.8 µM | 26.9 µM | 16.6 µM | 1.37 µM | Cc1ccc(-n2c(SCC(=O)Nc3ccc(C(=O)Nc4ccccc4)cc3)nc3ccccc3c2=O)cc1 |  |  |  |  |  | 
8 | 22.6 µM | 23 µM | 17.1 µM |  | C/C(=N\NC(=O)c1ccccc1Cl)c1ccc(NC(=O)CSc2nc3ccccc3c(=O)n2-c2ccc(C)cc2)cc1 |  |  |  |  |  | 
9 | 21.5 µM | 23.7 µM | 17 µM |  | CCOC(=O)c1ccc(NC(=O)c2ccc(NC(=O)CSc3nc4ccccc4c(=O)n3-c3ccc(C)cc3)cc2)cc1 |  |  |  |  |  | 
10 | 4.12 µM | 5.99 µM | 3.67 µM | 0.685 µM | Cc1ccc(-n2c(SCC(=O)Nc3ccc(C(=O)Nc4ccc(Cl)cc4)cc3)nc3ccccc3c2=O)cc1 |  |  |  |  |  | 
11 | 19 µM | 28.4 µM | 17.4 µM |  | Cc1ccc(NC(=O)c2ccc(NC(=O)CSc3nc4ccccc4c(=O)n3-c3ccc(C)cc3)cc2)cc1 |  |  |  |  |  | 
12 | 33.8 µM | 40.9 µM | 30.4 µM |  | C/C(=N\NC(=O)c1cccc(Cl)c1)c1ccc(NC(=O)CSc2nc3ccccc3c(=O)n2-c2ccc(C)cc2)cc1 |  |  |  |  |  | 
13 | 11.9 µM | 15.4 µM | 12.4 µM | 1.06 µM | C/C(=N\NC(=O)c1ccccc1O)c1ccc(NC(=O)CSc2nc3ccccc3c(=O)n2-c2ccc(C)cc2)cc1 |  |  |  |  |  | 
14 | 1.88 µM | 3.91 µM | 1.68 µM | 0.452 µM | C/C(=N\NC(=O)c1cc([N+](=O)[O-])ccc1Cl)c1ccc(NC(=O)CSc2nc3ccccc3c(=O)n2-c2ccc(C)cc2)cc1 | 1.96 | 5.73 | 4.39 | 1.84 | 3.88 | 5.59
15 | 4.19 µM | 6.79 µM | 6.14 µM | 0.721 µM | CC(=O)NS(=O)(=O)c1ccc(NC(=O)CSc2nc3ccccc3c(=O)n2-c2ccc(C)cc2)cc1 |  |  |  |  |  | 
16 | 6.76 µM | 7.1 µM | 5.24 µM | 0.707 µM | Cc1ccc(-n2c(SCC(=O)Nc3ccc(S(=O)(=O)Nc4nc(C)cc(C)n4)cc3)nc3ccccc3c2=O)cc1 |  |  |  |  |  | 
17 | 8.38 µM | 9.89 µM | 8.32 µM | 1 µM | C/C(=N\NC(N)=S)c1ccc(NC(=O)CSc2nc3ccccc3c(=O)n2-c2ccc(C)cc2)cc1 |  |  |  |  |  | 
18 | 30 µM | 30.6 µM | 24.1 µM |  | Cc1ccc(-n2c(SCC(=O)Nc3ccc(S(=O)(=O)Nc4ccccn4)cc3)nc3ccccc3c2=O)cc1 |  |  |  |  |  | 
19 | 41.6 µM | 44 µM | 37.1 µM |  | C/C(=N\NC(=O)c1ccc(Cl)cc1)c1ccc(NC(=O)CSc2nc3ccccc3c(=O)n2-c2ccc(C)cc2)cc1 |  |  |  |  |  | 
20 |  |  | 9.63 µM |  | COc1cccc2c1C(=O)c1c(O)c3c(c(O)c1C2=O)C[C@@](O)(C(=O)CO)C[C@@H]3O[C@H]1C[C@H](N)[C@H](O)[C@H](C)O1 [DOXORUBICIN] |  |  |  |  |  | 

Row | SMILES | IC50 (HepG2 [1]) | IC50 (MCF7 [2]) | IC50 (HCT-116 [3]) | IC50 [4] | Ratio IC50 (MCF7 [5]) | Ratio IC50 (HCT-116 [6]) | Ratio IC50 (HepG2 [7]) | Ratio IC50 (MCF7 [8]) | Ratio IC50 (HepG2 [9]) | Ratio IC50 (HCT-116 [10])
21 | CNC(=O)c1cc(Oc2ccc(NC(=O)Nc3ccc(Cl)c(C(F)(F)F)c3)cc2)ccn1 [SORAFENIB] | 7.31 µM | 7.21 µM | 9.4 µM |  |  |  |  |  |  | 
